# Assay outcomes from PubChem BioAssay.
# TRAIL sens C8: caspase-8 TRAIL sensitization. inhibition (viability loss, TRAIL sensitization), % at 10 µM. NB7+C8 cells + TRAIL, ATPlite viability luminescence. AID 624354. actives 1% (n = 360,000);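 active means compounds causing at least 50% loss of cell viability in the single-dose screen, relative to plate controls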
# PPC-1+TRAIL kill: kills PPC-1 cancer cells in the presence of TRAIL | PPC-1 cells + TRAIL, ATPLite viability luminescence | actives 0.41% (n = 220,000) | cell killing (% activity), % at 4 µM or 5 µM;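 active means cell killing above 50% in the first pass at 4 µM, then a duplicate retest at 5 µM averaging 50% or more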;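 further: plate controls were cells with TRAIL plus DMSO for no effect and medium-only wells lacking cells for full effect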
# FLuc inh counter: inhibits firefly luciferase, flagging false hits in luciferase inhibition screens; ATPLite firefly luciferase biochemical luminescence, 10 min; inhibition, % at 10 µM; actives 1.5% (n = 200,000); AID 1006;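 active means inhibition above about 50% when tested at 10 µM, limit read from the data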
# Target sequence (P08659 whole entry, looked up): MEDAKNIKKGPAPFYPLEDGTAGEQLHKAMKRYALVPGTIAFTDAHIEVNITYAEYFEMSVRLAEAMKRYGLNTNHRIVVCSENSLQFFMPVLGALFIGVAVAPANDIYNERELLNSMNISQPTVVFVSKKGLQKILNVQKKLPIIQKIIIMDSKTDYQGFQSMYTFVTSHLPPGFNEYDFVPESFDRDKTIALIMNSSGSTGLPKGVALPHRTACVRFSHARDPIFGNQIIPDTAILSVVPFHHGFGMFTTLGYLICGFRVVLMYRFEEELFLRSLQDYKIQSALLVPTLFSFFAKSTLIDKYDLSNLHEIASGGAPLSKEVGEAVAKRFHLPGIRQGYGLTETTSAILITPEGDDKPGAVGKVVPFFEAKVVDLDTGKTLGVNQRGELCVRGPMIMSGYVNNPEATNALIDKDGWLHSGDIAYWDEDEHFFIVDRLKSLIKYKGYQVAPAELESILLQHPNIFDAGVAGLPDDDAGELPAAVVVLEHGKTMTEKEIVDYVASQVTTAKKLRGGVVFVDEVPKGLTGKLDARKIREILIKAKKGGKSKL
# FLuc act counter: affects firefly luciferase, flagging false hits in luciferase stimulation screens; P08659; ATPlite luciferase biochemical, luminescence, 10 min; 0 = ATP-free wells, 1 = DMSO control; activation factor at 10 µM; 200,000 tested, under 10 active; AID 1027;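 active means luciferase activation factor, scaled between plate controls, of at least 2 with compound at 10 µM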
#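 Assay system: Luciferase/luciferin detection reagent, cell-free biochemical luciferase assay / Also added: ATP substrate / Schedule: 10 min at ambient temperature / Measured by: luminescence measurement of luciferase light output / Benchmarks: low control with PBS replacing ATP, high control enzyme plus ATP without compound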
# Starred values were filed as active, the others as inactive; · = not tested or not shown. Compounds with a hit are over-represented: about 1.6% of the library has one in this group of screens.
SMILES,TRAIL sens C8,PPC-1+TRAIL kill,FLuc inh counter,FLuc act counter
COc1ccc(N2CC(C(=O)Nc3cc(C)ccn3)CC2=O)cc1 (centres undefined),2.4,13.3,·,·
O=C(Nc1ccc(S(=O)(=O)Nc2ncccn2)cc1)c1ccccc1NS(=O)(=O)c1ccc(Cl)cc1,20.9,4.6,·,·
COc1cc(-c2nc(-c3ccc(NC(=O)c4ccc5c(c4)OCO5)cc3)no2)cc(OC)c1OC,59.1*,16.2,4.3,1
CC[n+]1c(/C=C/N(C)c2ccccc2)n(-c2ccccc2)c2ccc(-c3nc4ccccc4s3)cc21,91.1*,·,·,·
O=C(Nc1cccnc1)c1cc(-c2ccc(Cl)c(Cl)c2)on1,-3.9,·,·,·
CC(=NOC(=O)c1ccc(Cl)cc1)c1nccs1,-8.3,·,·,·
COc1cccc(CNC(=O)N[C@@H](C)C(=O)O)c1,-28.7,-1.3,·,·
COc1ccc(N(C(=O)CCl)C(C(=O)NCCc2ccccc2)c2cccs2)cc1Cl (centres undefined),94.8*,89.2*,0.9,1
Cc1ccc(N(Cc2cc(=O)[nH]c3ccccc23)C(=O)CCl)c(C)c1,51.6*,·,·,·
CCC(C)Sc1ccc(-c2nc3ccc(C)cn3c2NCc2ccccc2)cc1OC (centres undefined),21.8,·,·,·
Cc1ccc(-c2csc(N/N=C/c3ccco3)n2)cc1,1.3,13.5,-1.9,1
CN(C)S(=O)(=O)c1ccc(-c2csc(N/N=C/c3ccc(O)cc3)n2)cc1,84.9*,-4.0,·,·
COc1cc(/C=N/NC(=O)c2nnn(-c3nonc3N)c2C)ccc1OCc1ccc(Cl)cc1,55.8*,·,·,·
NC(Cc1ccc(C(F)(F)F)cc1)c1csc(Nc2nncc3ccccc23)n1 (centres undefined),69.3*,·,·,·
N/C(=N\OC(=O)CCC1CCCC1)c1ccccn1,-1.0,8.1,84.2*,0.2
N#Cc1cccnc1N1CCN(C(=O)c2cccc3c2C(=O)c2ccc(-c4ccc(Cl)c(C(F)(F)F)c4)cc2S3(=O)=O)CC1,7.6,·,·,·
NC(=O)c1ccccc1N/C=C/C(=O)c1ccco1,12.3,18.6,39.6,0.6
Nc1ccccc1Oc1ccc2ccccc2c1,11.6,30.9,3.1,1
COC(=O)c1ccc(CCc2cc(O)c(Br)cc2O)cc1,48.9*,·,·,·
O=C(NCC(=O)N(c1cccc(F)c1)C(C(=O)NC1CCCC1)c1cccnc1)c1cccs1 (centres undefined),-3.9,-0.2,-3.2,1
COc1ccc(C(=O)Nc2nc3ccccc3s2)c(OC)c1,91.8*,·,·,·
COc1ccc(CNc2nc3nc(C)cc(C)n3n2)cc1,-0.5,1.2,2.7,1
O=C(Nc1ccc(N2CCCCC2)cc1)c1ccc2ccccc2n1,42.0,45.0,54.0*,0.5
Nc1c(-c2ccccc2)cnn1-c1ccccc1,54.0*,·,·,·
CCCN(CC(=O)Nc1ccccc1C)C(=O)CCl,91.0*,35.8,-2.5,1
SMILES,TRAIL sens C8,PPC-1+TRAIL kill,FLuc inh counter,FLuc act counter
Cc1cc(C)n2nc(C(=O)Nc3ccc4c(c3)CCC4)nc2n1,26.2,29.2,52.4*,0.5
COc1ccc(/C=N/n2c(C)nc3ccccc3c2=O)cc1,-1.6,·,·,·
Cc1nnc(NC(=O)c2cc3ccccc3o2)s1,42.3,·,·,·
C/C(=N\OC(=O)c1ccc(Cl)cc1)c1nccs1,-12.3,-9.0,72.1*,0.3
COc1ccc(CN2C(=O)C(CC(=O)NCc3cccs3)CC(C(=O)N(C)C)=C2C)cc1 (centres undefined),1.4,·,·,·
COc1ccccc1N(C)C(=O)c1cc(S(=O)(=O)N2CCCC2)cn1C,7.4,·,·,·
Cc1ccc(C(=O)C(C)OC(=O)c2ccccc2[N+](=O)[O-])cc1 (centres undefined),31.4,18.8,65.4*,0.3
NC(=O)c1c(NC(=O)c2cc3ccccc3o2)sc2c1CCC2,49.6*,27.5,65.8*,0.3
CN(Cc1ccccc1)C(=O)COC(=O)CCNC(=O)c1ccccc1Cl,-6.8,12.4,-5.6,1.1
Cc1cc(-c2n[nH]c(=S)o2)c(C)n1-c1ccccc1,·,-17.1,67.4*,0.3
CCN1C(=O)/C(=C2/Sc3ccccc3N2CC)S/C1=N\c1ncn[nH]1,10.6,·,-2.4,1
COc1ccc(S(=O)(=O)N2CCN(C(=O)c3cc(C)nc4ccccc34)CC2)cc1OC,-7.5,·,·,·
C/C(=N\NC(=O)c1cccc(S(=O)(=O)N2CCOCC2)c1)c1ccc(OCC(=O)N(C)C)cc1,-15.7,·,·,·
COc1ccccc1C(=O)Nc1nc2ccccc2s1,91.4*,·,·,·
